Screening results (PubChem BioAssay)
In the library only some 5.8% were active in any assay of this set; here they are far more common.
KDM4C inh: KDM4C (human) demethylase inhibition | GST-KDM4C 2-372, H3K9me3 peptide, LANCE TR-FRET | inhibition, % at 12.5 µM | actives 0.15% (n = 96,000) | AID 720574;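 active = mean replicate inhibition above about 25%, with at least 55% of replicates also reaching it, limit read from the data, passing the limit was not always enough; inconclusive = only one of those two conditions met; inactive = neither condition met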
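Material: N-terminal GST-fused human GASC-1 (KDM4C) fragment, residues 2-372. Input: 10 nM enzyme. Incubation: enzyme reaction 30 min, then detection 60 min, both room temperature. Doses: one test concentration per compound. Read-out basis: inhibition from TR-FRET ratio decrease. Detection: LANCE TR-FRET, excitation 340 nm, emissions 618 and 671 nm.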
T cruzi growth-1: blocks T. cruzi growth in NIH3T3 culture; inhibition, % at 8.34 µM; AID 624255; T. cruzi beta-gal in NIH3T3, GalScreen luminescence, 90 h; actives 5.9% (n = 77,000);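 active = mean inhibition above about 93%, with at least 55% of replicates each passing it, limit read from the data, passing the limit was not always enough; inconclusive = only one of those two conditions holds; inactive = neither condition holds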
Pf Dd2 growth: P. falciparum Dd2 growth inhibition. SYBR Green, 72 h; active compounds read low. activity change, % at 10 µM. actives 2.3% (n = 94,000). AID 1159554; in the data active = activity change below about -80%; inconclusive = no clear call, values can overlap the other calls
IDH1 R132H inh: blocks human IDH1 R132H reductase activity; O75874; diaphorase/resazurin fluorescence, 60 min; inhibition, % at 10 µM; actives 0.18% (n = 70,000); AID 624101; in the data active = inhibition above about 34%; inconclusive = no clear call, values can overlap the other calls; inactive = below about 11%
Target sequence (O75874 whole entry R132H): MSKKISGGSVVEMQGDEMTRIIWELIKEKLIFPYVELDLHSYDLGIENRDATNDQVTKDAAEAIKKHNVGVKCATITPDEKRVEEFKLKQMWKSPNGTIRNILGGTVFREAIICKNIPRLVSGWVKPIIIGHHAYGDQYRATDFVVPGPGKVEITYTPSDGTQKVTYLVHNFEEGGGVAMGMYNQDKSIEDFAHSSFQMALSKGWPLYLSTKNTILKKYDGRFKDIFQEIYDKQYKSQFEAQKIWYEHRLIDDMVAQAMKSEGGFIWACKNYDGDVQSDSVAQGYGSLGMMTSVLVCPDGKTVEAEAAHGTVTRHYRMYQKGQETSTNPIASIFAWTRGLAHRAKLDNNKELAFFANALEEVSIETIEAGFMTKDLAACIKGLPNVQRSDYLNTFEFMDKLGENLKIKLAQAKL
T cruzi growth-2: Trypanosoma cruzi proliferation inhibition. shares compounds with T cruzi growth-1. T. cruzi beta-gal in NIH3T3, GalScreen luminescence, 90 h. inhibition, % at 8.35 µM. actives 72% (n = 5,600). AID 651739;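 active = mean replicate inhibition above about 95% and at least 55% of replicates individually reaching it, limit read from the data; inconclusive = only one of the two criteria is met; inactive = neither criterion is met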
T cruzi growth-3: blocks T. cruzi growth in NIH3T3 host cells; AID 651740; shares compounds with T cruzi growth-1; T. cruzi beta-gal in NIH3T3, GalScreen luminescence, 90 h; inhibition, % at 2.09 µM; actives 21% (n = 5,600);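 active = mean inhibition above about 95%, with at least 55% of replicates also reaching it, limit read from the data; inconclusive = meets just one of the two conditions; inactive = meets neither condition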
NIH3T3 tox: cytotoxicity in mouse NIH/3T3 fibroblasts. shares compounds with T cruzi growth-1. NIH/3T3 viability, CellTiter-Glo ATP luminescence, 90 h. cytotoxicity (signal decrease), % at 8.35 µM. actives 14% (n = 5,600);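 active = mean signal decrease across replicates above about 35% based on untreated-well scatter, with enough replicates individually passing, limit read from the data; inconclusive = no rule stated though some were filed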
3T3 cytotox 2: cytotoxicity in mouse NIH/3T3 fibroblasts; shares compounds with T cruzi growth-1; NIH/3T3 viability, CellTiter-Glo ATP luminescence, 90 h; inhibition, % at 24.9 µM; actives 56% (n = 5,600); AID 651744;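 active = mean loss of cell viability signal at or above a set limit, and enough replicates individually reaching it; inconclusive = meets only the mean limit or only the replicate share; inactive = meets neither condition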
A number is an active result; 0 = inactive; ? = inconclusive; - = not tested or not shown; + = active, no number.

SMILES	KDM4C inh	T cruzi growth-1	Pf Dd2 growth	IDH1 R132H inh	T cruzi growth-2	T cruzi growth-3	NIH3T3 tox	3T3 cytotox 2
C[C@@H]1CN([C@@H](C)CO)S(=O)(=O)c2ccc(C3=CCCC3)cc2O[C@H]1CN(C)C(=O)C1CCCCC1	0	?	0	-	0	0	0	41
CC(C)CC#Cc1ccc2c(c1)O[C@@H](CN(C)CC1CCOCC1)[C@@H](C)CN([C@H](C)CO)S2(=O)=O	0	118.3	0	-	108.5	0	0	104.1
CCCC#Cc1ccc2c(c1)O[C@@H](CN(C)C(=O)NCCC)[C@@H](C)CN([C@@H](C)CO)S2(=O)=O	0	0	0	0	-	-	-	-
COC(=O)CN(c1cc(Cl)cc(Cl)c1)S(=O)(=O)c1ccccc1	-	-	-	0	-	-	-	-
C[C@@H]1CCCCO[C@@H](CN(C)Cc2ccc(Cl)c(Cl)c2)[C@H](C)CN([C@@H](C)CO)C(=O)c2cc(NC(=O)Nc3ccc4c(c3)OCO4)ccc2O1	0	0	0	-	-	-	-	-
Cc1ccc(C(=O)O)cc1S(=O)(=O)N(C)CCO	-	-	-	0	-	-	-	-
CC(=O)N1CCCCN2[C@@H](CO)[C@H](c3ccc(-c4ccc(C)cc4)cc3)[C@@H]2C1	0	120	0	-	0	0	?	76
COc1ccc(-c2ccc3c(c2)[C@@H]2[C@@H](CCN2C(=O)c2ccc(F)cc2)[C@@H](CO)N3C)cc1	0	0	0	-	-	-	-	-
CC=Cc1ccc2n(c1=O)C[C@H]1[C@H](CO)[C@@H](C(=O)NCc3ccccn3)[C@@H]2N1C (mixture of isomers)	0	+	-	-	0	0	0	0
O=C(Nc1cccc(F)c1)N1CCCCN2[C@H](CO)[C@@H](c3ccc(-c4ccccc4F)cc3)[C@H]2C1	0	107.9	0	-	0	106.5	74.6	105.0
N#C[C@@H]1N[C@H](CO)[C@@H]1c1ccc(C#Cc2ccccc2F)cc1	0	0	0	-	-	-	-	-
C[C@H](CO)N1C[C@H](C)[C@H](CN(C)Cc2ccc(Oc3ccccc3)cc2)Oc2ccc(NC(=O)Cc3ccccc3)cc2C1=O	0	?	0	0	0	0	0	102
CC(C)C#Cc1ccc2c(c1)O[C@H](CN(C)C(=O)C1CCC1)[C@@H](C)CN([C@H](C)CO)S2(=O)=O	0	113	0	0	98	0	0	28
C[C@H]1CCCCO[C@H](CN(C)C(=O)Cc2ccccc2)[C@@H](C)CN([C@@H](C)CO)C(=O)c2cc(NC(=O)Nc3ccccc3)ccc2O1	0	98.6	0	0	108.8	0	0	0
Cc1ccccc1NS(=O)(=O)c1cc(C(=O)NCC2CCCO2)ccc1C (configuration not stated)	-	-	-	0	-	-	-	-
C[C@@H]1CN([C@H](C)CO)C(=O)CCCn2nncc2CO[C@H]1CN(C)Cc1ccc(-c2ccccc2)cc1	0	0	0	-	-	-	-	-
Cc1ccc(C)c(C(Nc2ccccn2)c2cc(Cl)c3cccnc3c2O)c1 (configuration not stated)	-	-	-	0	-	-	-	-
C[C@H]1CN([C@@H](C)CO)C(=O)Cc2cc(NC(=O)C3CCCCC3)ccc2O[C@@H]1CN(C)Cc1ccc2c(c1)OCO2	0	99	0	0	96	0	0	0
C[C@@H]1CN([C@H](C)CO)C(=O)c2cccc(NC(=O)c3ccncc3)c2O[C@H]1CN(C)Cc1ccc(-c2ccccc2)cc1	0	107	0	-	0	0	50	41
C[C@@H]1CN([C@@H](C)CO)C(=O)Cc2cc(NS(=O)(=O)c3ccc(Cl)cc3)ccc2O[C@H]1CN(C)Cc1ccc(Cl)c(Cl)c1	0	?	0	0	0	0	41.5	104.3
N#C[C@@H]1[C@H](c2ccccc2)[C@@H](CO)N1C(=O)Cc1ccccc1	0	109.5	0	-	0	0	0	0
Cc1cc(C)nc(SCc2noc(-c3ccc(Cl)cc3)n2)n1	-	-	-	0	-	-	-	-
CCS(=O)(=O)N1CC2(C1)CN(S(=O)(=O)c1ccccc1)[C@@H](CO)c1c2c2ccc(OC)cc2n1C	0	-	0	-	-	-	-	-
O=C(Nc1ccccc1)N1CCCCN2[C@@H](CO)[C@@H](c3ccc(-c4ccccc4)cc3)[C@@H]2C1	0	0	0	-	-	-	-	-
CO[C@H](CN(C)S(=O)(=O)c1cccc(Cl)c1)[C@H](C)CN([C@@H](C)CO)S(=O)(=O)c1ccc(Cl)cc1	0	0	0	0	-	-	-	-
SMILES	KDM4C inh	T cruzi growth-1	Pf Dd2 growth	IDH1 R132H inh	T cruzi growth-2	T cruzi growth-3	NIH3T3 tox	3T3 cytotox 2
C[C@@H]1CN([C@H](C)CO)C(=O)c2c(c3ccccc3n2C)-c2ccccc2CO[C@H]1CN(C)Cc1ccccc1C(F)(F)F	0	-	0	-	-	-	-	-
Cc1ccccc1NC(=O)CSc1cc(C)c2ccccc2n1	-	-	-	0	-	-	-	-
O=C(Nc1ccc(S(=O)(=O)Nc2ncccn2)cc1)c1cccc(I)c1	-	-	-	0	-	-	-	-
O=C1c2ccccc2C2=Nc3ccccc3SC(c3ccsc3)C12 (configuration not stated)	-	-	-	0	-	-	-	-
CC(C)NC(=O)Nc1cccc2c1O[C@@H](CN(C)CC1CCCCC1)[C@@H](C)CN([C@H](C)CO)C2=O	0	0	0	-	-	-	-	-
COc1ccc(S(=O)(=O)N(C)C[C@H]2Oc3c(NC(=O)CCCCCC(=O)Nc4ccccc4N)cccc3C(=O)N([C@H](C)CO)C[C@@H]2C)cc1	0	-	0	0	-	-	-	-
COC(=O)CN(c1cc([N+](=O)[O-])ccc1C)S(C)(=O)=O	-	-	-	0	-	-	-	-
Cc1noc(C)c1S(=O)(=O)Nc1ccc2c(c1)C(=O)N([C@H](C)CO)C[C@H](C)[C@@H](CN(C)C(=O)Nc1ccc(C(F)(F)F)cc1)OCCCC[C@H](C)O2	0	113.8	0	0	100.5	0	0	?
C[C@@H]1CCCCO[C@@H](CN(C)C)[C@@H](C)CN([C@H](C)CO)C(=O)c2cc(NC(=O)CCCCCC(=O)Nc3ccccc3N)ccc2O1	0	-	0	-	-	-	-	-
CN1C(=O)c2cc(NC(=O)c3cnccn3)ccc2OC[C@H]2O[C@@H](CC(=O)N[C@H]3CCN(Cc4ccccc4)C3)CC[C@H]21	0	114	?	-	104	103	0	0
C[C@@H]1CN([C@@H](C)CO)C(=O)c2cccc(NC(=O)c3cnccn3)c2O[C@@H]1CN(C)Cc1ccc(C(=O)Nc2ccccc2N)cc1	0	105.6	-92.1	-	0	0	46.8	91.0
O=C(C[C@H]1C[C@H]2c3cc(NC(=O)NC4CCCC4)ccc3O[C@H]2[C@@H](CO)O1)NCc1ccc(Cl)cc1	0	105.1	0	0	0	0	0	0
CC(C)NC(=O)Nc1ccc2c(c1)C(=O)N([C@@H](C)CO)C[C@@H](C)[C@@H](CN(C)C(=O)Nc1ccc(C(F)(F)F)cc1)OCCCC[C@@H](C)O2	0	0	0	0	-	-	-	-
O=C(C1CCC1)N1CCCCN2[C@@H](CO)[C@@H](c3ccc(C#CC4(O)CCCC4)cc3)[C@@H]2C1	0	?	0	-	0	0	0	0
C[C@@H]1CN([C@H](C)CO)C(=O)Cc2cc(NC(=O)Nc3ccc4c(c3)OCO4)ccc2O[C@H]1CN(C)Cc1ccc(C(=O)Nc2ccccc2N)cc1	0	0	0	0	-	-	-	-
O=C(NC[C@@H]1[C@H](c2ccccc2)[C@H](CO)N1C(=O)Cc1cccnc1)C1CC1	0	0	0	-	-	-	-	-
C[C@@H]1CN([C@H](C)CO)C(=O)CCCn2nncc2CO[C@H]1CN(C)Cc1ccc(C(=O)Nc2ccccc2N)cc1	0	109	0	-	101	0	0	31
